The values that follow come from ChEMBL document CHEMBL2401676, “Synthesis and biological evaluation of pyrrolidine derivatives as novel and potent sodium channel blockers for the treatment of ischemic stroke” (Bioorg Med Chem Lett, 2013).

Data set [1] relates to Rattus norvegicus. Briefly: Neuroprotective activity in Wistar rat transient middle cerebral artery occlusion model at 2.5 mg/kg, sc administered 30 mins after occlusion. Format: functional. Conditions: route subcutaneous. An outline of the steps: (§1)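 Female Wistar rats, 8 weeks old, underwent 90 min transient MCAO followed by reperfusion. Drug was given sc 30 min after occlusion at 0.8, 2.5 or 8.2 mg/kg, and controls received an equal volume of saline. At 24 h the brain was cut into 7 slices and TTC-stained. Infarct area per slice was measured by image analysis and summed to infarct volume; n = 5–6, mean ± SEM, Student's t-test.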

The nature of data set [2]: Neuroprotective activity in guinea pig papillary muscles assessed as action potential duration at 90% repolarization at 10 uM after 30 mins relative to control. Format: functional, Cavia porcellus, Muscle tissue. An outline of the steps:
(§2)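 Intracellular action potentials were evoked by 1 ms pulses at 1.5–3 times the voltage threshold, with all solutions held at 36 °C. APD90 was recorded before and 30 min after compound exposure and expressed against the pre-treatment value.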

Data set [3] has as its system Rattus norvegicus. Briefly: Neuroprotective activity in Wistar rat transient MCAO model assessed as reduction in cerebral infarction size at 8.2 mg/kg, sc (reference value: 379.8 +/- 43.8 mm'3). Format: functional. To be noted: route subcutaneous. In a few lines:
as §1

The nature of data set [4]: Inhibition of sodium channel in Wistar rat cerebrocortical synaptosomes assessed as inhibition of veratridine-induced depolarization using rhodamine-6G by spectrofluorometry. Format: subcellular, Brain.
In data set [5] the target is hERG (KCNH2) (Homo sapiens, UniProt Q12809). In words: Inhibition of human ERG channel expressed in HEK293 cells at 1 uM by voltage patch clamp technique. It counts as cell-based. To be noted: HEK293 cells that express hERG.
hERG (KCNH2), sequence (Q12809 whole entry): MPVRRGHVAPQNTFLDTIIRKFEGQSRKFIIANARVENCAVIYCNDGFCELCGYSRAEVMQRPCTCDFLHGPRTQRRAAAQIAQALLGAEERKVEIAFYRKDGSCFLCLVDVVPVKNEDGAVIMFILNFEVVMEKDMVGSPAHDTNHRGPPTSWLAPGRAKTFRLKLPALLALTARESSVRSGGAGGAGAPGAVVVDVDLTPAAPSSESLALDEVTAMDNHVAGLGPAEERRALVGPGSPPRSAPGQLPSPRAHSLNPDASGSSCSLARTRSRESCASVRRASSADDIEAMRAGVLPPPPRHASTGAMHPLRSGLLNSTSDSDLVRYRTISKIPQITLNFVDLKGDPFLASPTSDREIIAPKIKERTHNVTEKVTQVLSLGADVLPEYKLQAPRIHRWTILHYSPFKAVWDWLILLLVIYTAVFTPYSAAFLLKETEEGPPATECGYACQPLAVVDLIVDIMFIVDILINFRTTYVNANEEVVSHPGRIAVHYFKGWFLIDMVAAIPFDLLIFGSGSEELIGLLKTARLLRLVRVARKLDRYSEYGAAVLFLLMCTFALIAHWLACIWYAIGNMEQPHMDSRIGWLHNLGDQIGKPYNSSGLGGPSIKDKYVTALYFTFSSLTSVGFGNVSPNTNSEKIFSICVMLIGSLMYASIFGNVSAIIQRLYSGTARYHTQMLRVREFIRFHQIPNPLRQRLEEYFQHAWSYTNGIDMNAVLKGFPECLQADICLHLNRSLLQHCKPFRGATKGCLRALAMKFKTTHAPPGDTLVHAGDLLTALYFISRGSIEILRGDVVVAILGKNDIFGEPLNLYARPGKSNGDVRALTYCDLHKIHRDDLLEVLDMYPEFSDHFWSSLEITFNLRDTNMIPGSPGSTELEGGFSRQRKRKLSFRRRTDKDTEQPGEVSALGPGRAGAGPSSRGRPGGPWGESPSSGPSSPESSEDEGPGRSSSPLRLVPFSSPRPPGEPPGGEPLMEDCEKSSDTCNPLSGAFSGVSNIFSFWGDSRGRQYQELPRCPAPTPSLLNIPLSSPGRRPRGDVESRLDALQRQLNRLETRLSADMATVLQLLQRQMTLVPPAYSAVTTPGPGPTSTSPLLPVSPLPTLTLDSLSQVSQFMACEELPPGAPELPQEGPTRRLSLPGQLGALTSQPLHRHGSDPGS
A short description of data set [6]: Neuroprotective activity in guinea pig papillary muscles assessed as action potential duration at 90% repolarization at 100 uM after 30 mins relative to control. Format: functional, Cavia porcellus, Muscle tissue. In a few lines: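 Action potentials were evoked by 1 ms stimuli at 1.5–3 times threshold voltage, with all solutions kept at 36 °C. APD90 was recorded before compound exposure and again 30 min after.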

Data set [7] in a line: Neuroprotective activity in guinea pig papillary muscles assessed as action potential duration at 90% repolarization at 30 uM after 30 mins relative to control. It counts as functional, Cavia porcellus, Muscle tissue. In a few lines:
as §2

The subject of data set [8] is Rattus norvegicus. In words: Neuroprotective activity in Wistar rat transient middle cerebral artery occlusion model at 8.2 mg/kg, sc administered 30 mins after occlusion. It counts as functional. To be noted: route subcutaneous. An outline of the steps:
as §1

The test system of data set [9] is Rattus norvegicus. In words: Neuroprotective activity in Wistar rat transient middle cerebral artery occlusion model at 0.8 mg/kg, sc administered 30 mins after occlusion. It counts as functional. Conditions: route subcutaneous. An outline of the steps:
as §1

The subject of data set [10] is Rattus norvegicus. Briefly: Neuroprotective activity in sc dosed Wistar rat transient middle cerebral artery occlusion model administered 30 mins after occlusion. Format: functional, organism-based. In a few lines: as §1
Data set [11] is described as follows: Neuroprotective activity in guinea pig papillary muscles assessed as action potential duration at 90% repolarization at 3 uM after 30 mins relative to control. Format: functional, Cavia porcellus, Muscle tissue. In a few lines:
as §2

Turning to `Cl.Cl.c1ccc(CN2C[C@@H](NC3CCCCC3)[C@H](c3ccccc3)C2)cc1` (racemic), the Activity in data set [1] is reported as 37%; in data set [2], 95.3%; in data set [3], 166.7 mm3; in data set [6], 90.8%; in data set [7] it was 92.3%; in data set [8], 56%. Moreover, the Activity in [9] is 27%. The IC50 in [4] turned out to be 0.51 µM. Besides, testing at 1 µM in data set [5] gave an inhibition of 8.4%.

In the case of `c1ccc(CN2C[C@H](NC3CCCCC3)[C@H](c3ccccc3)C2)cc1`, in [4], the IC50 turned out to be 0.56 µM. Also, in data set [5], testing at 1 µM gave an inhibition of 28%.

As to `c1ccc(CN2C[C@H](NC3CCCCC3)[C@@H](c3ccccc3)C2)cc1`, the half-inhibitory concentration (IC50) in data set [4] is 0.57 µM.

Take `c1ccc(CN2C[C@@H](NC3CCCCC3)[C@H](c3ccccc3)C2)cc1` (racemic): the Activity result in data set [10] is “Dose-dependent effect”.

Take `c1ccc([C@@H]2CN(CC3CCCCC3)C[C@H]2NC2CCCCC2)cc1` (racemic): in data set [4], the IC50 came to 0.38 µM. The compound also returned an inhibition at 1 µM in data set [5] of 45%.

`c1ccc(CN[C@@H]2CN(Cc3ccccc3)C[C@H]2c2ccccc2)cc1` (racemic): in data set [4], the half-inhibitory concentration (IC50) was found to be 0.64 µM. In data set [5], the inhibition at 1 µM turned out to be 57%.

On to `c1ccc(CN2C[C@@H](NC3CCCCC3)[C@H](c3ccccc3)C2)cc1`, for which, in data set [4], the IC50 came out at 0.54 µM.

Turning to `C[C@@H](CN1CC[C@@]2(C)c3cccc(O)c3C[C@@H]1C2(C)C)OCc1ccccc1.Cl`, the Activity is given as 89.1% in data set [2], 96.6% in [11] and 72.9% in data set [7]. Further, at 1 µM the inhibition in [5] was 69%.

For the compound `c1ccc(CN2C[C@@H](NCC3CCCCC3)[C@H](C3CCCCC3)C2)cc1` (racemic), the IC50 in data set [4] was found to be 0.56 µM. The same compound came in with an inhibition at 1 µM in data set [5] of 60%.

In [5], `OC(COc1ccc2c(c1)CCC2)CN1CCC(c2nc3ccccc3[nH]2)CC1` (configuration not stated) had an inhibition at 1 µM of 99%.

With `c1ccc([C@@H]2CN(C3CCCCC3)C[C@H]2NC2CCCCC2)cc1` (racemic), in [4], the IC50 was 3.35 µM.

In the case of `c1ccc(CN2C[C@@H](NCC3CCCCC3)[C@H](c3ccccc3)C2)cc1` (racemic), in data set [4], the IC50 worked out at 0.32 µM. Moreover, testing at 1 µM in data set [5] gave an inhibition of 60%.

On to `c1ccc(CN2C[C@@H](Nc3ccccc3)[C@H](c3ccccc3)C2)cc1` (racemic), for which the half-maximal inhibitory concentration (IC50) in data set [4] worked out at 0.48 µM. Testing at 1 µM in data set [5] gave an inhibition of 43%.

`Cc1cc(OC[C@@H](O)CN2CCN(c3ccc(Cc4ccc(F)cc4)cc3)CC2)c(C)c(C)c1N` yielded an inhibition at 1 µM in data set [5] of 78%.

As for `O=C(N[C@@H]1CN(Cc2ccccc2)C[C@H]1C1CCCCC1)C1CCCCC1` (racemic), the IC50 in [4] stood at 0.74 µM. This compound also yielded an inhibition at 1 µM in data set [5] of 45%.

Turning to `c1ccc(CN[C@@H]2CN(Cc3ccccc3)C[C@H]2C2CCCCC2)cc1` (racemic), the IC50 in data set [4] turned out to be 0.9 µM. Moreover, in [5], the inhibition at 1 µM is 79%.

For `O=C(N[C@@H]1CN(Cc2ccccc2)C[C@H]1c1ccccc1)C1CCCCC1` (racemic), the half-inhibitory concentration (IC50) in data set [4] was determined as 0.48 µM. Also, 1 µM produced 31% inhibition in data set [5].

Regarding `O=C(N[C@@H]1CN(Cc2ccccc2)C[C@H]1c1ccccc1)c1ccccc1` (racemic), the half-maximal inhibitory concentration (IC50) in data set [4] was 1.9 µM. This compound showed an inhibition at 1 µM in data set [5] of 45%.

For `c1ccc(CN2C[C@@H](NC3CCCCC3)[C@H](C3CCCCC3)C2)cc1` (racemic), in data set [4], the IC50 came to 0.74 µM. In data set [5], this compound registered an inhibition at 1 µM of 35%.

As for `Cc1nc(OCCCCCN2CCCCC2)cc(-c2ccc(F)cc2)n1`, the inhibition at 1 µM in data set [5] was 60%.

As a reminder, the IC50 is the concentration that gives 50% inhibition. The term inhibition denotes the drop in the measured response relative to a control, in per cent. A higher inhibition goes with strong suppression.
